Data set [1] is described as follows: Cytotoxicity against human MT2 cells assessed as reduction in cell growth by MTT assay. The format is toxicity, cell-based. The essentials: (§1)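 Human MT-2 T cells, run in triplicate. For antiviral activity, cells were infected with the HIV-1 IIIB strain, and EC50 was taken as the dose giving 50% protection of infected cells. For cytotoxicity, CC50 was the concentration that inhibited MT-2 cell growth by 50%.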
For orientation: Tetrazolium dyes change colour on reduction, which living cells bring about.

Data set [2] can be described thus: Inhibition of wild-type HIV1 3B reverse transcriptase infected in human MT2 cells assessed as protection against viral infection by MTT assay. The note with it: Human immunodeficiency virus 1, 3B. The data set is classed as cell-based. The essentials:
as §1

A short description of data set [3]: Aqueous solubility of the compound at pH 6.5 by shake-flask method. The format is physicochemical.

This note sets out measurements from ChEMBL document CHEMBL3867485, “Design, Conformation, and Crystallography of 2-Naphthyl Phenyl Ethers as Potent Anti-HIV Agents” (ACS Med Chem Lett, 2016).

In brackets after ≈: the same amount, converted by molar mass.

On to `Cc1cc2ccc(C#N)cc2c(C)c1Oc1ccccc1OCCn1ccc(=O)[nH]c1=O`, for which, in data set [1], the CC50 (in general, the concentration giving 50% cytotoxicity) was 5000 nM. In addition, in data set [2], the 50% effective concentration (EC50) (in general, the concentration at which the effect is half-maximal) is 160 nM.

In the case of `Cc1cc(Oc2ccc(F)cc2OCCn2ccc(=O)[nH]c2=O)c(C)c2cc(C#N)ccc12`, the cytotoxic concentration (CC50) in data set [1] is over 100000 nM. Also, the EC50 in data set [2] amounted to 1.9 nM.

As to `N#Cc1ccc2ccc(Oc3ccccc3OCCn3ccc(=O)[nH]c3=O)cc2c1`, in data set [1], the CC50 came to 15000 nM. Moreover, in data set [2], the half-maximal effective concentration (EC50) worked out at 22 nM.

On to `N#Cc1ccc2cc(Oc3ccccc3OCCn3ccc(=O)[nH]c3=O)ccc2c1`, for which the CC50 in data set [1] amounted to 9000 nM. Besides, the concentration for a half-maximal effect (EC50) in data set [2] was 1300 nM.

In the case of `N#Cc1ccc2c(F)cc(Oc3ccccc3OCCn3ccc(=O)[nH]c3=O)c(Cl)c2c1`, the cytotoxic concentration (CC50) in data set [1] was over 100000 nM. Also, the EC50 in data set [2] is 5 nM.

For the compound `Cc1c(Oc2ccccc2OCCn2ccc(=O)[nH]c2=O)cc(F)c2ccc(C#N)cc12`, the CC50 in data set [1] is over 100000 nM. Besides, the thermodynamic solubility (usually solubility found after equilibrating the solid with the medium) in data set [3] was found to be 28.2 µg/mL (≈ 65.4 µM). In addition, in data set [2], the 50% effective concentration (EC50) was 7.8 nM.

As for `Cc1cc(Oc2ccccc2OCCn2ccc(=O)[nH]c2=O)c(C)c2cc(C#N)ccc12`, the half-maximal cytotoxic concentration (CC50) in data set [1] is over 100000 nM. For the same compound, the EC50 in data set [2] was 3.5 nM.

With `Cc1cc(Oc2ccc(F)cc2OCCn2ccc(=O)[nH]c2=O)c(F)c2cc(C#N)ccc12`, in data set [1], the cytotoxic concentration (CC50) was found to be 45000 nM. Moreover, the half-maximal effective concentration (EC50) in data set [2] was 58 nM.

In the case of `CCc1cc(Oc2ccccc2OCCn2ccc(=O)[nH]c2=O)c(C)c2cc(C#N)ccc12`, the 50% cytotoxic concentration (CC50) in data set [1] turned out to be 12000 nM. The half-maximal effective concentration (EC50) in data set [2] came to 6 nM.

Regarding `Cc1c(Oc2ccc(F)cc2OCCn2ccc(=O)[nH]c2=O)cc(F)c2ccc(C#N)cc12`, in data set [1], the CC50 was over 100000 nM. The concentration for a half-maximal effect (EC50) in data set [2] was found to be 3 nM.

Regarding `COc1cc(Oc2ccccc2OCCn2ccc(=O)[nH]c2=O)c(C)c2cc(C#N)ccc12`, the CC50 in data set [1] was over 100000 nM. The EC50 in data set [2] came to 17 nM.

In the case of `Cc1cc(Oc2ccccc2OCCn2ccc(=O)[nH]c2=O)cc2cc(C#N)ccc12`, in data set [1], the cytotoxic concentration (CC50) was found to be 6000 nM. Further, in data set [2], the EC50 was 4.9 nM.

Consider `N#Cc1ccc2c(Cl)cc(Oc3ccc(F)cc3OCCn3ccc(=O)[nH]c3=O)cc2c1`, for which the CC50 in data set [1] was over 100000 nM. In data set [2], the EC50 was 24 nM.

For the compound `N#Cc1ccc2c(Cl)cc(Oc3ccccc3OCCn3ccc(=O)[nH]c3=O)cc2c1`, the half-maximal cytotoxic concentration (CC50) in data set [1] was 12000 nM. Moreover, the EC50 in data set [2] was determined as 14 nM.

For `Cc1c(Oc2ccccc2OCCn2ccc(=O)[nH]c2=O)cc(C(C)C)c2ccc(C#N)cc12`, the half-maximal cytotoxic concentration (CC50) in data set [1] is 9000 nM. The EC50 in data set [2] is 16 nM.

For the compound `Cc1c(Oc2ccccc2OCCn2ccc(=O)[nH]c2=O)c(C)c2cc(C#N)ccc2c1C`, in data set [1], the CC50 is over 100000 nM. Further, the 50% effective concentration (EC50) in data set [2] is 580 nM.

For the compound `Cc1c(Oc2ccc(Cl)cc2OCCn2ccc(=O)[nH]c2=O)cc(F)c2ccc(C#N)cc12`, the 50% cytotoxic concentration (CC50) in data set [1] worked out at 6000 nM. In data set [2], the 50% effective concentration (EC50) came to 18 nM.

As for `Cc1c(Oc2ccccc2OCCn2ccc(=O)[nH]c2=O)cc(Cl)c2ccc(C#N)cc12`, the CC50 in data set [1] is over 100000 nM. In addition, the thermodynamic solubility in data set [3] was 20.6 µg/mL (≈ 46 µM). Besides, the EC50 in data set [2] amounted to 6.2 nM.

Turning to `CCOc1cc(Oc2ccccc2OCCn2ccc(=O)[nH]c2=O)c(C)c2cc(C#N)ccc12`, in data set [1], the half-maximal cytotoxic concentration (CC50) was over 100000 nM. For the same compound, in data set [2], the EC50 came out at 10 nM.

Turning to `N#Cc1cc2c(Oc3ccc(F)cc3OCCn3ccc(=O)[nH]c3=O)cc(F)cn2c1`, in data set [2], the EC50 stood at 0.4 nM.

Take `N#Cc1ccc2c(F)cc(Oc3ccc(F)cc3OCCn3ccc(=O)[nH]c3=O)c(Cl)c2c1`: the half-maximal cytotoxic concentration (CC50) in data set [1] worked out at 28000 nM. Further, the EC50 in data set [2] worked out at 7 nM.

For `N#Cc1ccc2ccc(Oc3ccc(F)cc3OCCn3ccc(=O)[nH]c3=O)cc2c1`, in data set [1], the CC50 was over 100000 nM. The concentration for a half-maximal effect (EC50) in data set [2] is 26 nM.

In the case of `Cc1cc(Oc2ccccc2OCCn2ccc(=O)[nH]c2=O)c(Cl)c2cc(C#N)ccc12`, the 50% cytotoxic concentration (CC50) in data set [1] is over 100000 nM. In data set [2], the EC50 was 5 nM.

For `COCc1cc(Oc2ccccc2OCCn2ccc(=O)[nH]c2=O)c(C)c2cc(C#N)ccc12`, the CC50 in data set [1] amounted to 16000 nM. Further, the EC50 in data set [2] is 15 nM.

As for `CCCc1cc(Oc2ccccc2OCCn2ccc(=O)[nH]c2=O)c(C)c2cc(C#N)ccc12`, in data set [1], the CC50 was 15000 nM. Besides, the EC50 in data set [2] came out at 21 nM.

On to `Cc1c(Oc2ccccc2OCCn2ccc(=O)[nH]c2=O)cc(CC2CC2)c2ccc(C#N)cc12`, for which the CC50 in data set [1] turned out to be 13000 nM. The concentration giving a half-maximal response (EC50) in data set [2] came to 18 nM.

`Cc1c(Oc2ccc(F)cc2OCCn2ccc(=O)[nH]c2=O)cc(Cl)c2ccc(C#N)cc12`: the 50% cytotoxic concentration (CC50) in data set [1] stood at 82000 nM. The EC50 in data set [2] was 3.6 nM.
